# Measurements from ChEMBL document CHEMBL2311419, “Discovery of coumarin-dihydropyridine hybrids as bone anabolic agents” (J Med Chem, 2013).
# Active and inactive are the calls of the source. No cut-off for these calls is given here.
# Assays:
# Mus musculus [1] = species: Mus musculus; test: Stimulation of alkaline phosphatase activity in mouse calvarial osteoblasts at 1 pM to 1 uM after 48 hrs by spectrophotometric analysis relative to nifedipine
# [2] = Cytotoxicity against mouse calvarial osteoblasts assessed as cell viability at 1 pM to 1 uM after 48 hrs by MTT assay; format: cell-based; settings: calvarial osteoblast
# Mus musculus [3] = species: Mus musculus; test: Stimulation of alkaline phosphatase activity in mouse calvarial osteoblasts assessed as concentration required for maximum activity after 48 hrs by spectrophotometric analysis
# Summary of the method: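 Calvarial osteoblasts were exposed to compounds over 1 pM to 1 µM. ALP activity was read spectrophotometrically as optical density at 405 nm. Results were expressed as % ALP activity, with EC50 and Emax derived from the concentration series.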
# Mus musculus [4] = test: Hepatotoxicity against BALB/c mouse assessed as morphological changes at 1 to 10 mg/kg/day, po after 2 months; format: toxicity, organism-based; design: route oral; settings: in vivo
# Mus musculus [5] = test: Induction of new bone formation in ovariectomized BALB/c mouse model assessed as increase in bone formation rate at 1 mg/kg/day, po qd for 8 weeks by bone histomorphometry analysis (Rvb =0.10 um'3/um'2/day); format: functional
# Mus musculus [6] = test: Inhibition of osteoclastogenesis in ovariectomized BALB/c mouse model assessed as increase in OPG/RANKL ratio at 5 to 10 mg/kg/day, po qd for 8 weeks by qPCR analysis; format: functional, organism-based
# Mus musculus [7] = test: Inhibition of osteoclastogenesis in ovariectomized BALB/c mouse model assessed as increase in OPG/RANKL ratio at 1 mg/kg/day, po qd for 8 weeks by qPCR analysis; format: functional, organism-based
# Mus musculus [8] = test: Inhibition of osteoclastogenesis in ovariectomized BALB/c mouse model assessed as suppression of TRAP gene expression at 5 to 10 mg/kg/day, po qd for 8 weeks by qPCR analysis; format: functional, organism-based
# Mus musculus [9] = test: Induction of osteoblast differentiation in ovariectomized BALB/c mouse model assessed as upregulation of COL1 mRNA expression at 1 mg/kg/day, po qd for 8 weeks by qPCR analysis; format: functional, organism-based
# Mus musculus [10] = test: Induction of osteoblast differentiation in ovariectomized BALB/c mouse model assessed as upregulation of COL1 mRNA expression po administered qd for 8 weeks by qPCR analysis; format: functional, organism-based
# Mus musculus [11] = test: Inhibition of bone turnover in ovariectomized BALB/c mouse model assessed as reduction in ovariectomy-induced serum CTx levels at 1 mg/kg/day, po qd for 8 weeks by ELISA; format: functional, organism-based
# Mus musculus [12] = test: Antiosteoporotic activity in ovariectomized BALB/c mouse model assessed as restoration of ovariectomy-induced increase in structural model index at 10 mg/kg/day, po qd for 8 weeks; format: functional, organism-based
# Mus musculus [13] = test: Antiosteoporotic activity in ovariectomized BALB/c mouse model assessed as restoration of ovariectomy-induced increase in trabecular separation at 1 mg/kg/day, po qd for 8 weeks (reference value: 0.99+/-0.08mm); format: functional, Trabecula
# Mus musculus [14] = test: Antiosteoporotic activity in ovariectomized BALB/c mouse model assessed as restoration of ovariectomy-induced reduction in bone volume/trabecular volume at 1 mg/kg/day, po qd for 8 weeks (reference value: 0.45+/-0.07%); format: functional, Trabecula; design: scale not given: the % may be the effect or the level left
# Mus musculus [15] = test: Antiosteoporotic activity in ovariectomized BALB/c mouse model assessed as restoration of ovariectomy-induced deterioration of trabecular microarchitecture at 1 to 10 mg/kg/day, po qd for 8 weeks; format: functional, organism-based; settings: Trabecula
# Calvarial osteoblast [16] = test: Induction of osteoblastogenesis in mouse calvarial osteoblasts assessed as increase in BMP2 expression at 100 pM to 10 nM by Western blotting analysis; format: functional, cell-based
# Calvarial osteoblast [17] = test: Induction of osteoblastogenesis in mouse calvarial osteoblasts assessed as increase in expression of ALP gene at 100 pM by qPCR analysis relative to control; format: functional, cell-based
# Calvarial osteoblast [18] = test: Induction of osteoblastogenesis in mouse calvarial osteoblasts assessed as increase in expression of BMP2 gene at 100 pM by qPCR analysis relative to control; format: functional, cell-based
# Calvarial osteoblast [19] = test: Induction of osteoblastogenesis in mouse calvarial osteoblasts assessed as increase in expression of RUNX2 gene at 100 pM by qPCR analysis relative to control; format: functional, cell-based
# Calvarial osteoblast [20] = test: Induction of osteoblastogenesis in mouse calvarial osteoblasts assessed as increase in expression of COL1 gene at 100 pM to 10 nM by qPCR analysis relative to control; format: functional
# Calvarial osteoblast [21] = test: Induction of osteoblastogenesis in mouse calvarial osteoblasts assessed as increase in expression of osteocalcin gene at 100 pM to 10 nM by qPCR analysis relative to control; format: functional
# Calvarial osteoblast [22] = test: Induction of osteoblastogenesis in mouse calvarial osteoblasts assessed as increase in expression of RUNX2 gene at 100 pM to 10 nM by qPCR analysis relative to control; format: functional
structure (smiles),measurement,setting,value
CCOC(=O)C1=C(C)NC2=C(C(=O)CCC2)C1c1cc(C(C)CC)c2oc(=O)c(C(=O)OC)cc2c1 (configuration not stated),Activity,Mus musculus [1],32%
same,Activity,[2],Non-toxic
same,Concentration giving maximum ALP activity,Mus musculus [3],100 pM
same,Activity,Mus musculus [4],Non-toxic
same,Activity,Mus musculus [5],0.37 um3/um2/day
same,inhibition,Mus musculus [6],Active
same,inhibition,Mus musculus [7],Active
same,inhibition,Mus musculus [8],Active
same,Activity,Mus musculus [9],Active
same,Activity,Mus musculus [10],Dose-dependent effect
same,inhibition,Mus musculus [11],Active
same,Activity,Mus musculus [12],Active
same,Activity,Mus musculus [13],0.66 mm
same,Activity,Mus musculus [14],2.85%
same,Activity,Mus musculus [15],Active
same,Activity,Calvarial osteoblast [16],Active
same,Activity,Calvarial osteoblast [17],Active
same,Activity,Calvarial osteoblast [18],Active
same,Activity,Calvarial osteoblast [19],Active
same,fold change (FC),Calvarial osteoblast [20],1.5
same,fold change (FC),Calvarial osteoblast [21],1.5
same,fold change (FC),Calvarial osteoblast [22],1.5
